Series [1] concerns RAW264.7. Briefly: Inhibition of RANKL-induced osteoclastogenesis in mouse RAW264.7 cells assessed as TRAP-positive cells at 10 uM after 1 hr by microplate reader assay. Details: scale not given: the % may be the effect or the level left. The series is classed as functional. The essentials: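 RAW264.7 plated at 1 10^3 cells/well in α-MEM/10% FBS with 100 ng/mL RANKL; compound (10 μM) or DMSO vehicle added after 24 h. On day 4, cells fixed (10% formalin 10 min, 95% ethanol 1 min). TRAP activity measured in 50 mM citrate pH 4.6 with 10 mM tartrate and 5 mM p-nitrophenylphosphate for 1 h, stopped with 0.1 N NaOH, A410. Triplicate; 100% = RANKL minus vehicle difference.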

A short description of series [2]: Inhibition of NFkappa signaling in mouse RAW264.7 cells assessed as reduction in RANKL-induced transcriptional activation on NF-kappaB by luciferase reporter gene assay. The format is cell-based.
Series [3] can be described thus: Cytotoxicity against mouse RAW264.7 cells assessed as cell viability at 30 uM after day 4 by CCK-8 assay. The series is classed as cell-based. To be noted: read-out: Activity. The essentials: (§1)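 RAW264.7 cells exposed to compound at 30 μM final for 1 day or 4 days; viability read by CCK-8 assay.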
The subject of series [4] is RAW264.7. Briefly: Inhibition of RANKL-induced ERK phosphorylation in mouse RAW264.7 cells at 10 uM by Western blot analysis. The series is classed as cell-based.
For series [5], the system named is RAW264.7. Nature of the series: Downregulation of RANKL-induced fra2 mRNA expression in mouse RAW264.7 cells at 10 uM by RT-PCR analysis. The series is classed as functional, cell-based.
Series [6] deals with RAW264.7. Nature of the series: Downregulation of RANKL-induced NFATc1 mRNA expression in mouse RAW264.7 cells at 10 uM by RT-PCR analysis. The series is classed as functional, cell-based.
The test system of series [7] is RAW264.7. Briefly: Inhibition of c-Src mRNA expression in mouse RAW264.7 cells at 10 uM by RT-PCR analysis. The format is functional, cell-based.
Series [8] has as its system RAW264.7. Nature of the series: Inhibition of MMP-7 mRNA expression in mouse RAW264.7 cells at 10 uM by RT-PCR analysis. The series is classed as functional, cell-based.
In series [9] the test system is RAW264.7. Briefly: Inhibition of RANKL-induced osteoclastogenesis in mouse RAW264.7 cells assessed as decrease in TRAP-positive cells after 1 hr by microplate reader assay. The format is functional, cell-based. Conditions: RAW264.7, 1 h. The procedure, abridged:
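RAW264.7 in α-MEM/10% FBS plus 100 ng/mL RANKL; compound or DMSO vehicle added after 24 h, dose-dependent series. On day 4, cells fixed and TRAP activity read as p-nitrophenylphosphate (5 mM) hydrolysis in tartrate-containing citrate buffer pH 4.6, 1 h, NaOH stop, A410. IC50 derived; triplicate.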

The test system of series [10] is RAW264.7. Nature of the series: Downregulation of RANKL-induced c-fos mRNA expression in mouse RAW264.7 cells at 10 uM by RT-PCR analysis. The format is functional, cell-based.
For series [11], the system named is Macrophage. Briefly: Inhibition of RANKL-induced osteoclastogenesis in BALB/c mouse Bone marrow macrophages assessed as decrease in TRAP-positive cells after 1 hr by microplate reader assay. The format is functional, cell-based. The procedure, abridged:
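BALB/c femur/tibia monocytes grown 1 day with 10 ng/mL M-CSF, then nonadherent cells 3 days with 30 ng/mL M-CSF. Adherent BMMs plated at 3 10^5 cells/well with 100 ng/mL RANKL and 30 ng/mL M-CSF, then given compound dose series. TRAP activity read via p-nitrophenylphosphate hydrolysis (pH 4.6 citrate, tartrate, 1 h, A410). IC50 derived.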

Series [12] is described as follows: Cytotoxicity against mouse RAW264.7 cells assessed as cell viability at 30 uM after day 1 by CCK-8 assay. The format is cell-based. To be noted: read-out: Activity. The essentials: as §1
The test system of series [13] is RAW264.7. Briefly: Inhibition of TRAP mRNA expression in mouse RAW264.7 cells at 10 uM by RT-PCR analysis. The format is functional, cell-based.
Series [14] in a line: Inhibition of NFkappa signaling in mouse RAW264.7 cells assessed as reduction in RANKL-induced transcriptional activation on NF-kappaB at 10 uM by luciferase reporter gene assay. The series is classed as cell-based.

Calls of active or inactive are those of the source. The calls are words filed in the database; no cut-off is given here.

With `CC1(C)Oc2cc(F)ccc2C2C1=CCn1c(=O)n(-c3ccccc3)c(=O)n12` (centres undefined), in series [1], the Activity is listed as 121%.

As to `CC1(C)Oc2cc(O)ccc2C2C1=CCn1c(=O)n(-c3ccccc3)c(=O)n12` (centres undefined), the inhibition entry in series [2] was “Dose-dependent effect”. For the same compound, the viability at 4 day, 30 µM in [3] amounted to 74%. Moreover, the inhibition result in [4], in [7], in [8] and in series [13] was “Active” in each case. Further, the outcome in series [5], in series [6] and in [10] was Active. In addition, the Activity in [1] is on record as 43%. The results for the IC50 in series [9] and in [11] were 7.07 µM and 6.13 µM, respectively. Further, in series [12], the viability at 1 day, 30 µM was found to be 85.9%.

For the compound `COc1ccc2c(c1)C1C(=CCn3c(=O)n(-c4ccccc4)c(=O)n31)C(C)(C)O2` (centres undefined), the Activity in series [1] was found to be 100%.

For the compound `CC1(C)Oc2cc(O)ccc2C2C1=CCn1c(=O)n(-c3ccc(Br)cc3)c(=O)n12` (centres undefined), the Activity in [1] came to 83%.

In the case of `CC1(C)Oc2cc(O)ccc2C2C1=CCn1c(=O)n(-c3ccc(F)cc3)c(=O)n12` (centres undefined), the viability at 4 day, 30 µM in [3] was found to be 80.7%. Further, the Activity in series [1] was 68%. For the same compound, the results for the IC50 in series [9] and in series [11] were 8.08 µM and 11.9 µM, respectively. Besides, the viability at 1 day, 30 µM in series [12] is 99%.

For `COc1cc2c(cc1OC)C1C(=CCn3c(=O)n(-c4ccccc4)c(=O)n31)C(C)(C)O2` (centres undefined), the Activity in [1] amounted to 99%.

In the case of `CC1(C)Oc2cc(O)ccc2C2C1=CCn1c(=O)n(C3CCCCC3)c(=O)n12` (centres undefined), the Activity in series [1] worked out at 113%.

`COc1ccc2c(c1O)OC(C)(C)C1=CCn3c(=O)n(-c4ccccc4)c(=O)n3C12` (centres undefined): in series [1], the Activity is 69%. Besides, the IC50 in [11] came to 22.2 µM.

As for `CC1(C)Oc2cc(O)ccc2C2C1=CCn1c(=O)n(-c3ccc(C(C)(C)C)cc3)c(=O)n12` (centres undefined), the viability at 4 day, 30 µM in [3] was determined as 73.4%. Also, the Activity in series [1] came out at 53%. For the same compound, the IC50 was 6.94 µM in series [9] and 6.77 µM in [11]. Further, the viability at 1 day, 30 µM in series [12] worked out at 79.7%.

On to `Cc1ccc(-n2c(=O)n3n(c2=O)C2C(=CC3)C(C)(C)Oc3cc(O)ccc32)cc1` (centres undefined), for which, in [2], the inhibition result was “Dose-dependent effect”. Also, in series [3], the viability at 4 day, 30 µM came out at 86.9%. Also, the inhibition entry in series [4], in series [7], in [8] and in series [13] was “Active” in each case. For the same compound, the outcome in series [5], in series [6] and in series [10] was Active. Moreover, in [1], the Activity turned out to be 50%. Besides, the IC50 is 7.97 µM in [9] and 7.05 µM in [11]. For the same compound, the viability at 1 day, 30 µM in series [12] is 100%.

As for `CC1(C)Oc2cc(O)ccc2C2C1=CCn1c(=O)n(-c3ccccc3I)c(=O)n12` (centres undefined), the Activity in series [1] is 101%.

Regarding `CCCN1CCC2(CC1)Oc1cc(O)ccc1C1C2=CCn2c(=O)n(-c3ccccc3)c(=O)n21` (centres undefined), in series [1], the Activity was 99%.

Regarding `O=c1n(-c2ccccc2)c(=O)n2n1CC=C1C2c2ccc(O)cc2OC12CCCC2` (centres undefined), the viability at 4 day, 30 µM in series [3] stood at 46%. For the same compound, the Activity in series [1] turned out to be 30%. The half-maximal inhibitory concentration (IC50) in [9] came to 5.09 µM; in series [11] it was 6.05 µM. In [12], the viability at 1 day, 30 µM was 77.8%.

Consider `COc1ccc2c(c1)OC(C)(C)C1=CCn3c(=O)n(-c4ccccc4)c(=O)n3C12` (centres undefined), for which, in series [1], the Activity is reported as 108%.

Regarding `CC1(C)Oc2cc(O)ccc2C2C1=CCn1c(=O)n(-c3cccc([N+](=O)[O-])c3)c(=O)n12` (centres undefined), the Activity in [1] turned out to be 105%.

Regarding `CC1(C)Oc2ccccc2C2C1=CCn1c(=O)n(-c3ccccc3)c(=O)n12` (centres undefined), the inhibition entry in series [4], in series [7], in series [8] and in [13] was “inactive” in each case. The inhibition entry in series [14] is “Active”. In addition, the result in series [5], in [6] and in series [10] was inactive. In addition, the Activity in series [1] came to 104%.

For `COc1ccc(-n2c(=O)n3n(c2=O)C2C(=CC3)C(C)(C)Oc3cc(O)ccc32)cc1` (centres undefined), the Activity in series [1] amounted to 93%.

Turning to `CC1(C)Oc2cc(O)ccc2C2C1=CCn1c(=O)n(Cc3ccccc3)c(=O)n12` (centres undefined), the Activity in series [1] was 98%.

For `CC(=O)N1CCC2(CC1)Oc1cc(O)ccc1C1C2=CCn2c(=O)n(-c3ccccc3)c(=O)n21` (centres undefined), in [1], the Activity amounted to 113%.

As to `Cn1c(=O)n2n(c1=O)C1C(=CC2)C(C)(C)Oc2cc(O)ccc21` (centres undefined), the Activity in [1] came out at 95%.

For `CC1(C)Oc2cc(O)ccc2C2C1=CCn1c(=O)n(-c3ccc(Cl)cc3)c(=O)n12` (centres undefined), the Activity in series [1] was found to be 112%.

Turning to `CNc1ccc2c(c1)OC(C)(C)C1=CCn3c(=O)n(-c4ccccc4)c(=O)n3C12` (centres undefined), in series [1], the Activity stood at 107%.

Turning to `COc1cccc(-n2c(=O)n3n(c2=O)C2C(=CC3)C(C)(C)Oc3cc(O)ccc32)c1` (centres undefined), the Activity in series [1] worked out at 86%.

In the case of `CC1(C)Oc2cc(O)ccc2C2C1=CCn1c(=O)n(-c3ccccc3Cl)c(=O)n12` (centres undefined), the Activity in series [1] came out at 95%.

The record behind these values is ChEMBL document CHEMBL1799963, “Discovery of novel benzopyranyl tetracycles that act as inhibitors of osteoclastogenesis induced by receptor activator of NF-κB ligand” (J Med Chem, 2010).
